What was measured:
[1] = molecular target: T1, h-15-LOX-1 (Homo sapiens, UniProt P16050); test: Michaelis-Menten / Lineweaver-Burk kinetics; type: biochemical
T1 sequence (P16050 1-662): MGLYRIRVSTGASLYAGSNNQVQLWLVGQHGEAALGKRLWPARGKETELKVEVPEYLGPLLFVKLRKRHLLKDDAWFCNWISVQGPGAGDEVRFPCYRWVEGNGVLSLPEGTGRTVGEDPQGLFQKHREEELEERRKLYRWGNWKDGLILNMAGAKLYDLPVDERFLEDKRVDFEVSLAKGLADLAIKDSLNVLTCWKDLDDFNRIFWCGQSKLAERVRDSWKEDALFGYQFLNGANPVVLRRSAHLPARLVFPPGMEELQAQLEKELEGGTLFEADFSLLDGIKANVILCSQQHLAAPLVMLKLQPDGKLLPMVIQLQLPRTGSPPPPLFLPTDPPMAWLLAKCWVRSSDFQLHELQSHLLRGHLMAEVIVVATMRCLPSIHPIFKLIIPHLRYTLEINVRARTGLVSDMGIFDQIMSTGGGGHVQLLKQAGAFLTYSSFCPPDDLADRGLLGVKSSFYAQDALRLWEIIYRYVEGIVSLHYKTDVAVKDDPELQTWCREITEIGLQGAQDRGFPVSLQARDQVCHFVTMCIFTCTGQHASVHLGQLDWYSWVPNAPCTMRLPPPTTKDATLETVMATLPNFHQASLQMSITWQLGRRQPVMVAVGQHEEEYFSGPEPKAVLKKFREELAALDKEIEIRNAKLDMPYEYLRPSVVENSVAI

[2] = system: 15‐LOX‐1 in RAW 264.7 cells; test: cell-based competition assay; set-up: species or system murine; conditions: for competition with BAM10 labelling, 10-fold competitor: 5 μM BAM10, competitor 10-fold (50 μM); for competition with BAM10 labelling, equimolar competitor: 5 μM BAM10, equimolar concentration of competitor
[3] = system: C. elegans; test: growth and imaging of BAM10-treated C. elegans; type: in vivo, Caenorhabditis elegans; conditions: 5 μM BAM10, competitor 50 μM, co-treated plates
[4] = molecular target: T2, purified 15‐LOX‐1 (Homo sapiens, UniProt P16050); test: fluorescence labeling of recombinant purified 15-LOX-1; type: binding; conditions: applied prior to the probe BAM10
T2 sequence (P16050 1-662): T1 sequence (P16050 1-662)
How it was run: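 Recombinant purified human 15‑LOX‑1 was incubated briefly with the fluorescent probe, then acetone‑precipitated, leaving excess probe in the supernatant; fluorescence of the labelled protein was read. For the dot‑blot, enzyme with or without pre‑incubation with a reference inhibitor was probe‑treated; controls lacked enzyme. Duplicates (n=2).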

[5] = system: soybean LOX; test: soybean LOX inhibition; type: biochemical; conditions: selectivity
[6] = molecular target: T2, purified 15‐LOX‐1; test: MS-based proteomics of covalent modification; type: binding; conditions: adduct after preincubation with purified 15-LOX-1
[7] = system: RAW 264.7 cells; test: imaging-based cell permeability and retention assay; set-up: species or system murine; conditions: live RAW 264.7 cells, timeframe of the experiment
How it was run: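 Live RAW 264.7 cells were treated in situ on the confocal microscope with the fluorescein‑tagged probe at room temperature. Images were recorded immediately and continuously to follow cellular uptake over time.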

| SMILES | competition with BAM10 labelling, 10-fold competitor [2] | competition with BAM10 labelling, equimolar competitor [2] | competition with BAM10 fluorescence in the pharynx [3] | other results |
| --- | --- | --- | --- | --- |
| CC#CCC#CCCCC=O [BAM1] |  |  |  | type of inhibition (Lineweaver–Burk plots) [1]: noncompetitive inhibition |
| CCCCNC(=O)c1cc(-c2ccccc2)sc1N [ThioLox, reference compound] | decreased almost to background levels | not significant | reduced BAM10 fluorescence intensity | effect on BAM10 labeling of the enzyme (dot-blot) [4]: reduced labeling of the enzyme |
| CC#CCC#CCCCC=NNc1ccccc1 [BAM3] | reduction of BAM10 fluorescence intensity | not significant | reduced BAM10 fluorescence intensity | difference in inhibitory potency in favor of human 15-LOX-1 over soybean LOX [5]: 4 fold; mass increase of tryptic peptide [YTLEINVRAR] (amino acids 395–404) [6]: 230 Da |
| O=C1OC2(c3ccc(O)cc3Oc3cc(O)ccc32)c2ccccc21 [fluorescein] |  |  |  | cell permeability [7]: impermeable |
